From PubChem
The sample as a whole holds a higher share of hits than the screen did.
CHOP inhibitor = inhibitors of CHOP promoter induction, primary screen, cell-based, unfolded protein response, luciferase reporter | AID 2732, 2010 | 3.8% of 220,000 active | CHO-K1 CHOP-promoter luciferase, tunicamycin-induced, 15-18 h | inhibition, % at 10 µM;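 active means compounds that reduced the stress-induced luciferase reporter signal by more than about 70% of percent inhibition, limit read from the data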;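 further: 0% = tunicamycin plus vehicle and 100% = wells without tunicamycin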
CHOP UPR activ = activators of apoptotic CHOP UPR arm, primary screen, cell-based, CHO-CHOP luciferase reporter, luminescence, uHTS; UPR activation; percent of tunicamycin response over DMSO baseline; activation, % at 10 µM; AID 449763, 2010; 0.34% of 330,000 active;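 active means at 10 µM dose, activation of 40% or more, normalized to positive control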;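 further: 100% = tunicamycin at 10 µg/mL and 0% = DMSO alone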
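assay system = CHO CHOP reporter cells | amount = 500 CHO-CHOP cells per well | buffer or medium = F12 with 10% FBS | incubation = 16-18 h cell attachment, then 6 h compound exposure, 37 °C | detection = luminescence read with Steady-Glo | read-out = percent activation relative to tunicamycin control | controls = tunicamycin high control, DMSO low control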
XBP1 UPR activ = activators of adaptive XBP1 UPR arm, primary screen, cell-based, CHO-XBP1 luciferase reporter, luminescence, uHTS. IRE1-XBP1 UPR activation; percent of tunicamycin response, DMSO as zero. activation, % at 20 µM. 0.33% of 330,000 active. AID 463104, 2010;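 active means versus positive control, 20 µM dose yields 30% or more activation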;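 further: 100% = tunicamycin at 10 µg/mL and 0% = DMSO only wells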
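Material: CHO-XBP1 cells stably carrying IRE1-XBP1-driven luciferase reporter / Amount: 1000 cells per well / Compound: 20 µM, 1% DMSO / Times: 6 h treatment, 37 °C / Detection: luciferase luminescence / Measure: % activation of reporter signal versus tunicamycin and DMSO controls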
UCH37 inh = inhibitors of human UCH37 deubiquitinase, primary screen, biochemical, Ub-AMC cleavage, fluorescence; Ubiquitin carboxyl-terminal hydrolase isozyme L5 (Homo sapiens), Q9Y5K5; purified proteasome/UCH37; inhibition, % (test concentration not listed); 0.33% of 330,000 active;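 active means mean inhibition over replicate wells above about 20%, limit read from the data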;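 further: 0% = compound-free wells with enzyme and 100% = wells lacking proteasome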
Target sequence (Q9Y5K5 whole entry, looked up): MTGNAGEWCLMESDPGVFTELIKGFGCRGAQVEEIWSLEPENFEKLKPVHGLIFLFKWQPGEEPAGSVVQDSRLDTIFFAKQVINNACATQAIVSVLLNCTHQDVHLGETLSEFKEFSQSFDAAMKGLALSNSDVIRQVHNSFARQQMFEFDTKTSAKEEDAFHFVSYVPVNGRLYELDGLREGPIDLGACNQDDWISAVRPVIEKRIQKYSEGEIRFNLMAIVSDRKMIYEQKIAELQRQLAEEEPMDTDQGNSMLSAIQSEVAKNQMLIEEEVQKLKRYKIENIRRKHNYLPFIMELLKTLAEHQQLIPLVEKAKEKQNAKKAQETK
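Reagent: Ub-AMC substrate; assay system: Proteasome-associated human UCH37 deubiquitinase; controls: no-proteasome and no-compound wells; read-out: % inhibition of Ub-AMC cleavage fluorescence; timing: 30 min preincubation with enzyme, 25 min cleavage at room temperature; signal: AMC fluorescence from Ub-AMC cleavage, excitation 355 nm, emission 460 nm; buffer or medium: Tris-HCl pH 7.4 plus ovalbumin, ATP-MgCl2, DTT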
Fh CTSL1 inh = Fasciola hepatica cathepsin L1 inhibitors, primary screen, counter-screen for PFM18AAP inhibitor project, biochemical, QFRET, fluorogenic peptide substrate. 0.49% of 300,000 active. inhibition, % at 5.96 µM. AID 1906, 2009. recombinant F. hepatica cathepsin L1, Z-Leu-Arg-MCA fluorescence;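 active means inhibition above the mean of all tested compounds plus 3 SD, set per screening campaign, cut at about 17% in these data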;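 further: 0% = plate median of test compound wells and 100% = 1 µM Z-Phe-Ala-diazomethylketone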
Active calls of the source: *; . = no result shown.

SMILES	CHOP inhibitor	CHOP UPR activ	XBP1 UPR activ	UCH37 inh	Fh CTSL1 inh
CC(=O)N1C(=O)c2cccc3cccc(c23)C(=O)N1C(C)=O	-10	-2	-4	-25	-10
N#Cc1nc(COc2ccccc2F)oc1NCCc1ccccc1	80*	3	0	6	2
CC(C)CC(=O)Nc1nnc(-c2ccco2)s1	84*	7	3	2	0
Cc1ccc(NC(=O)CSc2ccc(-c3ccco3)nn2)cc1	74*	0	-3	0	2
COc1ccc(Nc2cnn(-c3nc4ccccc4s3)c(=O)c2Cl)cc1	75*	.	.	5	-2
COc1cc(C(C)=NN2CCN(c3ccccc3OC)CC2)ccc1O	.	.	.	5	.
Cc1cccc(C=NNC(=O)NC23CC4CC(CC(C4)C2)C3)n1	.	.	.	1	.
COCCOC(=O)c1sc2nc[nH]c(=O)c2c1C	0	0	-3	-5	3
CNc1sc(C(=O)c2ccc(F)cc2)c(N)c1-c1nc2ccccc2s1	84*	4	4	4	5
N#Cc1c(NCCCO)nc(NCc2ccccc2)c2c1CCN(Cc1ccccc1)C2	88*	3	-5	-77	4
CCCCCn1c(SCCCC)nc2c1c(=O)[nH]c(=O)n2C	69	0	7	3	4
COc1ccc(C(=O)Nc2cccc(-c3nnc(-c4ccco4)o3)c2)cc1	72*	4	2	5	-1
Nc1nc(-c2ccccc2)c(-c2ccc([N+](=O)[O-])cc2)s1	74*	4	0	3	-2
COc1cc(OC)c(/C=N/NC(N)=S)cc1Br	16	-1	3	.	74*
C/C(C=NNC(=O)c1ccccn1)=C\c1ccco1	.	.	.	8	.
O=C(Nc1ccccc1C(=O)NN=Cc1ccco1)c1ccc(Cl)cc1	.	.	.	-3	.
Cc1cc(Br)cc(C)c1NC(=S)NC(=O)CC(C)C	92*	2	2	0	2
Cc1cccc(C)c1NS(=O)(=O)c1ccc(NC(=O)c2ccc(Cl)c([N+](=O)[O-])c2)cc1	73*	1	0	6	-3
CC(C)(C)NC(=O)NC(=O)COc1ccc(Br)cc1Br	83*	3	-3	2	3
CCC1Oc2ccc(C)cc2N(Cc2cccc(C)c2)C1=O (stereo unspecified)	96*	0	-1	2	1
O=C(NCc1ccc2c(c1)OCO2)Nc1cccc2ccccc12	86*	2	-2	3	1
CCOC(=O)C1(N(CC)CC)Sc2cc(C)ccc2NC1=O (stereo unspecified)	.	0	-2	2	5
CCOC(=O)Cn1cc(C=NNC(=O)c2ccc(C#N)cc2F)c2ccccc21	.	.	.	8	.
CCOc1ccc(-c2[nH]ncc2Oc2ccccc2OC)c(O)c1	82*	0	-2	-1	3
COc1cc(Cl)c(C)cc1NC(=O)c1ccc(NS(=O)(=O)c2ccc(F)c(F)c2)cc1	79*	-2	1	-70	6
SMILES	CHOP inhibitor	CHOP UPR activ	XBP1 UPR activ	UCH37 inh	Fh CTSL1 inh
CCC(=O)Nc1ccc(N2CCCCC2)cc1	31	1	0	2	-2
S=c1[nH]nc(-c2cccnc2)n1N=Cc1cccs1	.	.	.	3	.
COc1ccc(CC(=O)NN=C(C)c2cccnc2)cc1	.	.	.	1	.
CN(CC(O)COc1ccc(OCC(O)CN(C)C2CCCCC2)cc1)C1CCCCC1 (stereo unspecified)	22	1	2	1	-1
CCCCCc1cc(=O)oc2c(C(CCN3CCCCC3)c3ccc(OC)cc3)c(OC)cc(OC)c12 (stereo unspecified)	72*	6	10	.	2
O=C(NC12CC3CC(CC(C3)C1)C2)c1ccccc1O	77*	2	3	-4	-1
CNC(=S)N=Nc1c(O)[nH]c2ccccc12	-10	.	.	11	-2
CCC(C)Sc1nc2c(cnn2-c2ccc(C)cc2)c(=O)[nH]1 (stereo unspecified)	27	-1	7	1	1
CCOC(=O)c1nnn(-c2nonc2N)c1CSc1ccccc1	22	-2	3	1	1
COc1ccccc1OCCn1cc(C=Nn2cnnc2)c2ccccc21	.	.	.	-39	.
Cc1ccc2c(c1)c1c3n2CCN(C(=O)CN2CCN(C)CC2)C3CCC1 (stereo unspecified)	12	3	-1	-4	-3
N#Cc1ccccc1NC(=O)C1SC(=Nc2ccccc2)C(C(=O)Nc2ccc(Cl)cc2)=C1N (stereo unspecified)	100*	6	-1	.	10
COc1cc(C=NO)c(Br)cc1OCC(=O)Nc1ccccc1C	.	.	.	1	.
Cc1cccc(Nc2nc(N)c([N+](=O)[O-])c(N3CC(C)OC(C)C3)n2)c1 (stereo unspecified)	.	5	4	4	4
Cc1cc(CC(C)C)n(-c2nc3ccccc3c(=O)n2OCc2ccccc2)n1	74*	1	0	3	2
CN(C)c1ccc(/C=N\Nc2nc(-c3ccccc3)cc(=O)[nH]2)cc1	89*	2	1	.	5
CCOc1ccccc1OCC(=O)NCc1ccco1	77*	0	0	2	1
O=[N+]([O-])c1ccc(O)c(C=NNC(=S)Nc2ccc(Cl)cc2Cl)c1	.	.	.	2	.
CN1C(=O)C(=NOC(=O)c2cccc3ccccc23)c2ccccc21	.	.	.	-3	.
Cc1cccc(NC(=O)Cn2c(O)c(N=NC(=O)c3ccncc3)c3ccccc32)c1	84*	1	-3	4	4
Oc1c(Br)cccc1C=Nc1ncn[nH]1	.	.	.	2	.
CCNc1nc(Oc2ccc(OC)cc2)cc(C(F)(F)F)n1	65	-2	-4	3	5
CCOC(=O)c1cnc(SCC(=O)Nc2sc(C)c(C)c2C#N)nc1N	71*	2	3	6	0
COCCn1c(C)cc(C2=NNC(=NC3CC3)SC2)c1C	103*	-10	-7	11	2
CCOC(=O)c1sc(=NC(=O)c2c(F)cccc2F)n(C)c1C	.	4	3	0	18*
